From PubChem
SENP7 inh: inhibitors of human SENP7 protease; recombinant SENP7, Z-RLRGG-aminoluciferin luminescence, 40 min; inhibition, % at 5 µM; actives 1.5% (n = 330,000); AID 434973;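 active = inhibition above about 50% at the single test dose, limit read from the data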
Platelet DG rel: platelet dense granule release activity. AID 1663. actives 0.22% (n = 300,000). inhibition, %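 (compounds screened at 7.5 µM in platelet-rich plasma)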. human platelet-rich plasma, SFLLRN dense granule ATP release, luminescence;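 active = mean replicate score, as percent of positive control, at or above 50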
SENP6 block: SENP6 protease inhibition. actives 1.8% (n = 330,000). AID 2599. Q9GZR1. Recombinant SENP6 catalytic domain, aminoluciferin luminescence. inhibition, % at 10 µM;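 active = inhibition above about 50% at the single tested dose, limit read from the data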
SENP8 block-1: SENP8 protease inhibition | AID 2540 | actives 1.2% (n = 330,000) | inhibition, % at 10 µM | purified SENP8, Z-RLRGG-aminoluciferin cleavage, luminescence | Q96LD8; in the data active = inhibition above about 50%
Target sequence (Q96LD8 whole entry, looked up): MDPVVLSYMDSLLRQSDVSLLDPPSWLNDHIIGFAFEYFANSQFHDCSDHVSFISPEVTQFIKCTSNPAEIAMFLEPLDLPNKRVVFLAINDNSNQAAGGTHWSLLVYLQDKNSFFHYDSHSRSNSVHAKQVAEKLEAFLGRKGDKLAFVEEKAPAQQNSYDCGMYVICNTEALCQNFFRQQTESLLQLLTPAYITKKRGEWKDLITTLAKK
SENP8 block-2: blocks human SENP8 cleavage of Nedd8 substrate; actives 0.64% (n = 360,000); inhibition, % at 20 µM; Q96LD8; recombinant SENP8, Nedd8 substrate fluorescence; in the data active = inhibition mostly above about 40%, no sharp cut-off; inactive = mostly below about 27%
SENP1 FRET inh: SENP1 (human) catalytic domain inhibition. Q9P0U3. recombinant SENP1 catalytic domain, CyPet-SUMO1-YPet FRET cleavage. inhibition, % at 10 µM. actives 0.21% (n = 360,000). AID 624204;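 active = inhibition at least 30% at 10 µM, raw YFP signal under a set limit, fluorescence ratio 0.5 to 1.5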
Target sequence (Q9P0U3 419-644 limits assumed): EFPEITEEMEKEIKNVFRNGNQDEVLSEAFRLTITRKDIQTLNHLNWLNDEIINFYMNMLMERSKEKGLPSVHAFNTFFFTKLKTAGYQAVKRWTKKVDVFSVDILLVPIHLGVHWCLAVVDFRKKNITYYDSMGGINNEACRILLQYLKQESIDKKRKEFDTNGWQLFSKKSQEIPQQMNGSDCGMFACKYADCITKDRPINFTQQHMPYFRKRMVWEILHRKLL
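System: Recombinant human SENP1 catalytic domain, His6-tagged | Incubation: Enzyme reaction for 50 min at room temperature, dark | Medium: Tris pH 8 with BME, BSA, NP40 and catalase | Also added: 25 nM SUMO1 FRET substrate | Compound: 10 µM single point, 0.5% DMSO | Measured by: FRET fluorescence in CFP and YFP emission channels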
SENP8 inh conf: SENP8 (human) inhibition, single concentration confirmation. shares compounds with SENP8 block-2. purified SENP8, Nedd8-AMC/pro-Nedd8 cleavage fluorescence, 30 min. inhibition, % at 25 µM. actives 15% (n = 1,400). AID 624319; in the data active = inhibition mostly above about 39%, no sharp cut-off; inactive = mostly below about 34%
A number is an active result; n = inactive; x = no result given. Compounds with a hit are over-represented: about 2.6% of the library has one in this group of screens.

SMILES	SENP7 inh	Platelet DG rel	SENP6 block	SENP8 block-1	SENP8 block-2	SENP1 FRET inh	SENP8 inh conf
Nc1ncc([N+](=O)[O-])c(Oc2ccccc2F)n1	n	n	n	n	49.0	n	n
COC(=O)c1ccc(NC(=O)c2ccc(NC(=O)c3ccco3)cc2)cc1	n	n	n	n	n	n	x
C/C(=C\C(=O)c1ccc(C)o1)Nc1ccc2c(c1)OCO2	n	n	n	n	47.1	n	n
CC(C)CC(=O)NC(=S)Nc1ccccc1N1CCCC1	n	n	n	n	59.0	n	n
COc1cc(C(c2c(C)[nH][nH]c2=O)c2c(C)[nH][nH]c2=O)ccc1OS(=O)(=O)c1ccc(C)cc1	n	n	n	n	56.4	n	n
C/C(=C\C(=O)c1ccc(Br)cc1)Nc1cccc(Cl)c1	n	x	n	n	40.4	n	n
C/C(=N\NC(=O)c1ccccn1)c1ccc(Cl)cc1	n	n	n	n	55	n	n
C/C(=N\Nc1nc2ccccc2[nH]1)c1ccc([N+](=O)[O-])cc1	n	n	n	n	54.3	n	n
COc1cc(-c2cc(=O)c3ccccc3o2)ccc1O	n	n	n	n	n	n	x
COc1cc(C2(c3ccc(O)c(OC)c3)C(=O)Nc3c(C)cc(Br)cc32)ccc1O	n	n	n	n	40.4	n	n
CN(C(=O)c1ccc(NC(=O)Cc2cccc(NC(=O)C3CCCN(S(=O)(=O)c4cccc([N+](=O)[O-])c4)C3)c2)cc1)C1CC1 (stereo not given)	x	x	x	x	n	n	x
COc1ccc(OC)c(S(=O)(=O)N(C)CC(=O)N2CCc3ccccc3C2)c1	n	n	n	n	58	n	71
O=C(Nc1ccc(N2CCCC2)cc1)c1ccc2ccccc2c1	n	n	n	n	n	n	x
O=C(COC(=O)c1cc(S(=O)(=O)N2CCc3ccccc3C2)ccc1Cl)NCc1ccco1	n	n	n	n	41.6	n	56.6
O=C(Nc1ccc(O)cc1)c1ccc(NC(=O)C2CCCO2)cc1 (stereo not given)	n	n	n	n	n	n	x
O=S(=O)(NC1CCCCC1Nc1ccc(Cl)cc1)c1ccccc1 (stereo not given)	n	n	n	n	n	n	x
O=[N+]([O-])c1ccc(N2CCOCC2)cc1NCc1ccccc1	n	x	n	n	42	n	n
COC(=O)C1[C@H]2C(=O)N(Cc3cccs3)C[C@]23C=C[C@H]1O3 (stereo not given in full)	n	n	n	n	n	n	x
Cc1nn(C)c(C)c1C1Nc2ccccc2C(=O)N1O (stereo not given)	n	n	n	n	n	n	x
Cc1ccc(SCc2nnc(NC(=O)c3ccccc3)s2)cc1	n	n	n	n	40	n	n
CC(Nc1cc(N2CCOCC2)ccc1[N+](=O)[O-])c1ccccc1 (stereo not given)	n	n	n	n	n	n	x
O=C(O)CCCCNS(=O)(=O)c1ccc(Cl)c(C(F)(F)F)c1	n	n	n	n	42	n	n
O=C1c2cccc3cccc(c23)C(=O)C1(O)O	n	n	n	n	52	n	n
O=[N+]([O-])c1c(Nc2ccccc2O)cc(Cl)c2nonc12	n	n	n	n	41.9	n	n
NC(=O)CC(NC(=O)c1ccccc1)C(=O)O (stereo not given)	n	n	n	n	42.4	n	n
SMILES	SENP7 inh	Platelet DG rel	SENP6 block	SENP8 block-1	SENP8 block-2	SENP1 FRET inh	SENP8 inh conf
O=S(=O)(c1ccccc1S(=O)(=O)N1CCCCC1)N1CCCCC1	n	n	n	n	n	n	x
Nc1nc2c(ncn2[C@@H]2O[C@H](CNS(=O)(=O)N3CCCC3)[C@@H](O)[C@H]2O)c(=O)[nH]1	x	x	x	x	n	n	x
COc1ccc(OCCN2C(=O)c3ccccc3C2=O)cc1	n	n	n	n	n	n	x
C=CCOc1ccc(Br)cc1/C=C1/SC(=Nc2ccc(C(=O)O)cc2)NC1=O	x	x	x	x	n	n	x
COc1ccccc1N1CCN(C(=O)C2CCN(S(=O)(=O)c3ccccc3)CC2)CC1	n	n	n	n	n	n	x
COc1cc(-c2cc(=O)c3c(O)cc(O)cc3o2)ccc1O	n	n	n	n	55.7	n	n
CCCOC(=O)c1cccc(NC(=O)C(C)(C)C)c1	n	n	n	n	42.5	n	n
COc1cc2c(cc1NC(=O)C(C)Sc1nc3ccccc3n1C)oc1ccccc12 (stereo not given)	n	n	n	n	n	n	x
O=[N+]([O-])c1ccc(Nc2ccccc2)c2nonc12	n	n	n	n	49.2	n	n
COc1ccc(/C=C/C(=O)NC(=S)Nc2ccc(N3CCN(C(C)=O)CC3)cc2)cc1	n	n	n	n	51.0	n	n
